{"source": "ChEMBL document CHEMBL4308915", "about": "“Synthesis of novel pyrazoline derivatives and the evaluation of death mechanisms involved in their antileukemic activity” (Bioorg Med Chem, 2019)", "key": {"[1]": {"tested_on": "K562", "experiment": "Induction of apoptosis in human K562 cells assessed as increase in caspase-3 expression at 32 uM after 12 hrs by flow cytometric analysis relative to control", "format": "functional"}, "[2]": {"tested_on": "K562", "experiment": "Induction of apoptosis in human K562 cells assessed as reduction in cells with intact mitochondrial membrane potential at 32 uM after 12 hrs by flow cytometric analysis relative to control", "format": "functional", "design": "scale not given: the % may be the effect or the level left"}, "[3]": {"tested_on": "B16-F10", "experiment": "Cytotoxicity against mouse B16F10 cells assessed as reduction in cell viability after 72 hrs by MTT assay", "format": "functional, cell-based", "details": "B16-F10, 72 h"}, "[4]": {"tested_on": "K562", "experiment": "Antiproliferative activity against human K562 cells assessed as reduction in KI-67 expression at 32 uM after 12 hrs by flow cytometric analysis", "format": "functional, cell-based"}, "[5]": {"experiment": "Hemolytic activity in human RBC at 9 times IC50 relative to control", "format": "ADME, cell-based, Erythrocyte", "details": "red blood cells (erythrocytes), read-out: Activity", "procedure,_shortened": "(§1)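 RBC from healthy non-smoking volunteers incubated with increasing concentrations of the selected pyrazolines. Saline served as the 0% lysis control and distilled water as the 100% lysis control. Percent hemolysis calculated relative to these controls.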"}, "[6]": {"experiment": "Hemolytic activity in human RBC at 15 times IC50 relative to control", "format": "ADME, cell-based, Erythrocyte", "details": "red blood cells (erythrocytes), read-out: Activity", "procedure,_shortened": "as §1"}, "[7]": {"tested_on": "Jurkat", "experiment": "Induction of apoptosis in human Jurkat cells assessed as increase in chromatin condensation at 30.08 uM by acridine orange/ethidium bromide staining-based fluorescence microscopic analysis", "format": "functional, cell-based"}, "[8]": {"tested_on": "K562", "experiment": "Cell cycle arrest in human K562 cells assessed as increase in accumulation at G0/G1 phase at 32 uM after 12 hrs by propidium iodide/RNAse staining based flow cytometric analysis relative to control", "format": "functional"}, "[9]": {"tested_on": "Jurkat", "experiment": "Cell cycle arrest in human Jurkat cells assessed as increase in accumulation at S phase at 30.08 uM after 12 hrs by propidium iodide/RNAse staining based flow cytometric analysis", "format": "functional"}, "[10]": {"experiment": "Hemolytic activity in human RBC at 12 times IC50 relative to control", "format": "ADME, cell-based, Erythrocyte", "details": "red blood cells (erythrocytes), read-out: Activity", "procedure,_shortened": "as §1"}, "[11]": {"tested_on": "Daudi", "experiment": "Cytotoxicity against human Daudi cells assessed as reduction in cell viability after 72 hrs by MTT assay", "format": "functional, cell-based"}, "[12]": {"tested_on": "PBL", "experiment": "Cytotoxicity against acute leukemia patient-derived PBL cells assessed as reduction in cell viability after 24 hrs", "format": "functional, cell-based", "details": "Homo sapiens", "procedure,_shortened": "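Mononuclear cells from acute leukemia patient samples (peripheral blood or bone marrow, taken before first treatment at diagnosis or relapse) isolated by Ficoll-Hypaque.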"}, "[13]": {"tested_on": "Jurkat", "experiment": "Induction of apoptosis in human Jurkat cells assessed as increase in caspase-3 expression at 30.08 uM after 12 hrs by flow cytometric analysis relative to control", "format": "functional"}, "[14]": {"tested_on": "Jurkat", "experiment": "Cytotoxicity against human Jurkat cells assessed as reduction in cell viability after 72 hrs by MTT assay", "format": "functional, cell-based"}, "[15]": {"tested_on": "Jurkat", "experiment": "Induction of apoptosis in human Jurkat cells assessed as increase in AIF release at 30.08 uM after 12 hrs by flow cytometric analysis relative to control", "format": "functional"}, "[16]": {"tested_on": "K562", "experiment": "Cytotoxicity against human K562 cells assessed as reduction in cell viability after 72 hrs by MTT assay", "format": "functional, cell-based", "details": "K562, 72 h"}, "[17]": {"tested_on": "Daudi", "experiment": "Cytotoxicity against human Daudi cells assessed as reduction in cell viability after 24 hrs by MTT assay", "format": "functional, cell-based", "procedure,_shortened": "(§2)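 MTT viability after 24 h exposure. Cells seeded at 5x10^4 per well and tested at 1-100 µM. Optical density of untreated cells set as 100% viable. IC50 derived by curve fitting. PBMC from healthy non-smoking volunteers, isolated by Ficoll-Hypaque.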"}, "[18]": {"tested_on": "K562", "experiment": "Induction of apoptosis in human K562 cells assessed as decrease in Bcl2 expression at 32 uM after 12 hrs by flow cytometric analysis relative to control", "format": "functional", "design": "scale not given: the % may be the effect or the level left"}, "[19]": {"experiment": "Selectivity index, ratio of IC50 for human PBMC to IC50 for human Jurkat cells after 24 hrs", "format": "toxicity", "details": "PBMC versus Jurkat cells, read-out: Ratio IC50", "procedure,_shortened": "(§3)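 MTT viability after 24 h exposure to 1-100µM; untreated control OD taken as 100%. IC50 by curve fitting in each line and in PBMC from six healthy donors (Ficoll-Hypaque). SI = IC50 PBMC / IC50 tumor line; SI ≥5 high, 2–5 moderate, <2 low.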"}, "[20]": {"tested_on": "B16-F10", "experiment": "Cytotoxicity against mouse B16F10 cells assessed as reduction in cell viability after 48 hrs by MTT assay", "format": "functional, cell-based", "details": "B16-F10, 48 h"}, "[21]": {"tested_on": "Jurkat", "experiment": "Cytotoxicity against human Jurkat cells assessed as reduction in cell viability after 24 hrs by MTT assay", "format": "functional, cell-based", "procedure,_shortened": "as §2"}, "[22]": {"tested_on": "K562", "experiment": "Induction of apoptosis in human K562 cells assessed as increase in loss of membrane integrity at 32 uM by acridine orange/ethidium bromide staining-based fluorescence microscopic analysis", "format": "functional, cell-based"}, "[23]": {"tested_on": "Jurkat", "experiment": "Induction of apoptosis in human Jurkat cells assessed as increase in membrane blebbing at 30.08 uM by acridine orange/ethidium bromide staining-based fluorescence microscopic analysis", "format": "functional, cell-based"}, "[24]": {"tested_on": "Jurkat", "experiment": "Induction of DNA fragmentation in human Jurkat cells assessed as increase in ladder formation at 30.08 uM after 12 hrs by ethidium bromide staining based agarose gel electrophoresis method", "format": "functional, cell-based"}, "[25]": {"experiment": "Hemolytic activity in human RBC at 2 times IC50 relative to control", "format": "ADME, cell-based, Erythrocyte", "details": "red blood cells (erythrocytes), read-out: Activity", "procedure,_shortened": "as §1"}, "[26]": {"tested_on": "Jurkat", "experiment": "Induction of apoptosis in human Jurkat cells assessed as increase in Bax expression at 30.08 uM after 12 hrs by flow cytometric analysis relative to control", "format": "functional"}, "[27]": {"tested_on": "Jurkat", "experiment": "Antiproliferative activity against human Jurkat cells assessed as reduction in KI-67 expression at 30.08 uM after 12 hrs by flow cytometric analysis", "format": "functional, cell-based"}, "[28]": {"tested_on": "Jurkat", "experiment": "Induction of apoptosis in human Jurkat cells assessed reduction in cells with intact mitochondrial membrane potential at 30.08 uM after 12 hrs by flow cytometric analysis relative to control", "format": "functional", "design": "scale not given: the % may be the effect or the level left"}, "[29]": {"experiment": "Hemolytic activity in human RBC at 3 times IC50 relative to control", "format": "ADME, cell-based, Erythrocyte", "details": "red blood cells (erythrocytes), read-out: Activity", "procedure,_shortened": "as §1"}, "[30]": {"tested_on": "Jurkat", "experiment": "Induction of apoptosis in human Jurkat cells assessed as decrease in survivin level at 30.08 uM after 12 hrs by flow cytometric analysis relative to control", "format": "functional"}, "[31]": {"tested_on": "Jurkat", "experiment": "Cytotoxicity against human Jurkat cells assessed as reduction in cell viability after 48 hrs by MTT assay", "format": "functional, cell-based"}, "[32]": {"tested_on": "K562", "experiment": "Induction of apoptosis in human K562 cells assessed as increase in Bax expression at 32 uM after 12 hrs by flow cytometric analysis relative to control", "format": "functional"}, "[33]": {"tested_on": "Daudi", "experiment": "Cytotoxicity against human Daudi cells assessed as reduction in cell viability after 48 hrs by MTT assay", "format": "functional, cell-based"}, "[34]": {"experiment": "Hemolytic activity in human RBC at 1 time IC50 relative to control", "format": "ADME, cell-based, Erythrocyte", "details": "red blood cells (erythrocytes), read-out: Activity", "procedure,_shortened": "as §1"}, "[35]": {"experiment": "Selectivity index, ratio of IC50 for human PBMC to IC50 for mouse B16F10 cells after 24 hrs", "format": "toxicity", "details": "PBMC versus B16F10 cells, read-out: Ratio IC50", "procedure,_shortened": "as §3"}, "[36]": {"tested_on": "Jurkat (human)", "experiment": "Induction of apoptosis in human Jurkat cells assessed as increase in AIF release at 30.08 uM after 12 hrs by flow cytometric analysis relative to control"}, "[37]": {"tested_on": "B16-F10", "experiment": "Cytotoxicity against mouse B16F10 cells assessed as reduction in cell viability after 24 hrs by MTT assay", "format": "functional, cell-based", "details": "B16-F10, 24 h", "procedure,_shortened": "as §2"}, "[38]": {"experiment": "Selectivity index, ratio of IC50 for human PBMC to IC50 for human K562 cells after 24 hrs", "format": "toxicity", "details": "PBMC versus K562 cells, read-out: Ratio IC50", "procedure,_shortened": "as §3"}, "[39]": {"tested_on": "PBMC", "experiment": "Cytotoxicity against human PBMC assessed as reduction in cell viability after 24 hrs by MTT assay", "format": "cell-based"}}, "note": "Active and inactive are the calls of the source. No cut-off for these calls is given here.", "data": [{"smiles": "COc1cc(C2=NN(C(C)=O)C(c3ccc(Br)cc3)C2)cc(OC)c1OC", "note": "(stereo not given)", "values": [{"measurement": "Activity", "setting": "[1]", "value": 20, "unit": "%"}, {"measurement": "Activity", "setting": "[2]", "value": 25.3, "unit": "%"}, {"measurement": "IC50", "setting": "[3]", "value": 62.5, "unit": "µM"}, {"measurement": "Activity", "setting": "[4]", "value": "Active"}, {"measurement": "hemolysis at 9 times IC50", "setting": "[5]", "value": 6, "unit": "%"}, {"measurement": "hemolysis at 15 times IC50", "setting": "[6]", "value": 15.8, "unit": "%"}, {"measurement": "Activity", "setting": "[7]", "value": "Active"}, {"measurement": "Activity", "setting": "[8]", "value": 8, "unit": "%"}, {"measurement": "Activity", "setting": "[9]", "value": "inactive"}, {"measurement": "hemolysis at 12 times IC50", "setting": "[10]", "value": 12.9, "unit": "%"}, {"measurement": "IC50", "setting": "[11]", "value": 33, "unit": "µM"}, {"measurement": "Activity", "setting": "[12]", "value": "Dose-dependent effect"}, {"measurement": "IC50", "setting": "[12]", "value": "11.8 to 142", "unit": "µM"}, {"measurement": "Activity", "setting": "[13]", "value": 128.3, "unit": "%"}, {"measurement": "IC50", "setting": "[14]", "value": 15.6, "unit": "µM"}, {"measurement": "Activity", "setting": "[15]", "value": 33.2, "unit": "%"}, {"measurement": "IC50", "setting": "[16]", "value": 15.1, "unit": "µM"}, {"measurement": "IC50", "setting": "[17]", "value": 49.8, "unit": "µM"}, {"measurement": "Activity", "setting": "[18]", "value": 13.4, "unit": "%"}, {"measurement": "selectivity ratio at 24 h", "setting": "[19]", "value": 10.6}, {"measurement": "IC50", "setting": "[20]", "value": 72.7, "unit": "µM"}, {"measurement": "IC50", "setting": "[21]", "value": 30.8, "unit": "µM"}, {"measurement": "Activity", "setting": "[22]", "value": "Active"}, {"measurement": "Activity", "setting": "[23]", "value": "Active"}, {"measurement": "Activity", "setting": "[24]", "value": "Active"}, {"measurement": "hemolysis at 2 times IC50", "setting": "[25]", "value": 1.3, "unit": "%"}, {"measurement": "Activity", "setting": "[26]", "value": 101.4, "unit": "%"}, {"measurement": "Activity", "setting": "[27]", "value": "Active"}, {"measurement": "Activity", "setting": "[28]", "value": 32.9, "unit": "%"}, {"measurement": "hemolysis at 3 times IC50", "setting": "[29]", "value": 1.6, "unit": "%"}, {"measurement": "Activity", "setting": "[30]", "value": 10.7, "unit": "%"}, {"measurement": "IC50", "setting": "[31]", "value": 17.2, "unit": "µM"}, {"measurement": "Activity", "setting": "[32]", "value": 15.8, "unit": "%"}, {"measurement": "IC50", "setting": "[33]", "value": 34.8, "unit": "µM"}, {"measurement": "hemolysis at 1 times IC50", "setting": "[34]", "value": 0.9, "unit": "%"}, {"measurement": "selectivity ratio at 24 h", "setting": "[35]", "value": 3.4}, {"measurement": "Activity", "setting": "[36]", "value": 33.2, "unit": "%"}, {"measurement": "IC50", "setting": "[37]", "value": 98.7, "unit": "µM"}, {"measurement": "selectivity ratio at 24 h", "setting": "[38]", "value": 11}, {"measurement": "IC50", "setting": "[39]", "value": 340, "unit": "µM"}]}]}
